The source of these data is the array DNA melting data of Ke et al. (doi:10.1101/2024.01.08.574731).

The nature of series [1]: folding enthalpy; higher = less favourable; fluorescence melt of hairpins on a sequencing array, two-state fit. The settings on record: sodium 0.088 M. In short, it runs like this: (§1)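 Bootstrapped two-state fits yielded melting temperature and folding enthalpy for library hairpins. Cy3 fluorescence, with annealed Cy3 and quencher oligos, was imaged on a sequenced MiSeq flow cell in 50 mM Na-HEPES pH 8.0, 25 mM NaCl in 2.5 °C steps up to 60 °C, and normalised to pre-quench Cy3 and to control constructs. Four replicates were combined by inverse variance, and fitted temperatures were raised by 9.35 °C to match UV melts.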

Series [2] in a line: melting temperature; fluorescence melt of hairpins on a sequencing array, two-state fit, raised by 9.35 °C to match UV melts. The settings on record: sodium 0.088 M. A digest of the protocol: as §1

For the sequence GATCTAAGCCTAGATC ((((((....)))))), in series [1], the folding enthalpy was -31.9 kcal/mol. In addition, the Tm in series [2] came out at 39.1 °C.
In the case of GATCTAAGGATAGATC ((((((....)))))), in series [1], the folding enthalpy was -21.9 kcal/mol. Further, the Tm in series [2] worked out at 34 °C.
With GATCTAAGGTAGATC ((((((...)))))), the folding enthalpy in series [1] is -20.8 kcal/mol. Further, the Tm in series [2] stood at 37.6 °C.
On the same counts, the results for GATCTAAGTGTAGATC ((((((....)))))) are -28.5 kcal/mol and 39.3 °C.
On the same counts, the results for GATCTAATCTTAGATC ((((((....)))))) are -35.3 kcal/mol and 43.6 °C.
With GATCTAATGTAGATC ((((((...)))))), the folding enthalpy in series [1] is -25.5 kcal/mol. In series [2], the Tm amounted to 36.6 °C.
For GATCTAATTTTAGATC ((((((....)))))), in that order: -34.2 kcal/mol and 44 °C.
For GATCTACAAATAGATC ((((((....)))))), in that order: -25.4 kcal/mol and 36.6 °C.
For GATCTACACCTAGATC ((((((....)))))), in that order: -39.5 kcal/mol and 42.5 °C.
In the case of GATCTACACGTAGATC ((((((....)))))), the folding enthalpy in series [1] was -35.6 kcal/mol. For the same sequence, the Tm in series [2] is 50.5 °C.
In the case of GATCTACACTAGATC ((((((...)))))), in series [1], the folding enthalpy was -20.8 kcal/mol. Also, the Tm in series [2] is 41.7 °C.
Consider GATCTACAGCTAGATC ((((((....)))))), for which the folding enthalpy in series [1] is -31.8 kcal/mol. Further, the Tm in series [2] turned out to be 35.1 °C.
On the same counts, the results for GATCTACAGGTAGATC ((((((....)))))) are -37.6 kcal/mol and 48.8 °C.
On the same counts, the results for GATCTACATATAGATC ((((((....)))))) are -35.4 kcal/mol and 40.8 °C.
On the same counts, the results for GATCTACCACTAGATC ((((((....)))))) are -30.6 kcal/mol and 39.7 °C.
On to GATCTACCCATAGATC ((((((....)))))), for which, in series [1], the folding enthalpy is -35.8 kcal/mol. Also, the Tm in series [2] is 41.4 °C.
On the same counts, the results for GATCTACCGTAGATC ((((((...)))))) are -31.6 kcal/mol and 39.1 °C.
On to GATCTACGAAAGTATATC (((.(((....))).))), for which the folding enthalpy in series [1] is -22.4 kcal/mol. The Tm in series [2] was found to be 32.5 °C.
On the same counts, the results for GATCTACTGTTAGATC ((((((....)))))) are -32.4 kcal/mol and 40.9 °C.
For GATCTACTTTAGATC ((((((...)))))), in that order: -30.1 kcal/mol and 41.7 °C.
As to GATCTAGCCATAGATC ((((((....)))))), in series [1], the folding enthalpy is -41 kcal/mol. Besides, the Tm in series [2] was 49.3 °C.
On the same counts, the results for GATCTAGCGATAGATC ((((((....)))))) are -34.7 kcal/mol and 46 °C.
For GATCTAGCGCTAGATC ((((((....)))))), in that order: -45.9 kcal/mol and 53.6 °C.
On the same counts, the results for GATCTAGCGGTAGATC ((((((....)))))) are -32.2 kcal/mol and 44 °C.
Consider GATCTAGCTGTAGATC ((((((....)))))), for which the folding enthalpy in series [1] is -32.8 kcal/mol. In series [2], the Tm came out at 39.9 °C.
For GATCTAGGAAACCAGATC (((((.(....).))))), in that order: -25.3 kcal/mol and 34.6 °C.
For GATCTAGGAATAGATC ((((((....)))))), in that order: -29.3 kcal/mol and 42.9 °C.
Consider GATCTAGGATAGATC ((((((...)))))), for which, in series [1], the folding enthalpy is -32.1 kcal/mol. Also, the Tm in series [2] came out at 48.7 °C.
For GATCTAGGGATAGATC ((((((....)))))), in that order: -30.8 kcal/mol and 42.3 °C.
With GATCTAGGGGTAGATC ((((((....)))))), the folding enthalpy in series [1] was -30.2 kcal/mol. Besides, the Tm in series [2] is 36.4 °C.
On the same counts, the results for GATCTAGGGTAGATC ((((((...)))))) are -22.7 kcal/mol and 36.7 °C.
For GATCTAGTATAGATC ((((((...)))))), in that order: -41.5 kcal/mol and 49.5 °C.
On the same counts, the results for GATCTAGTGGTAGATC ((((((....)))))) are -28 kcal/mol and 38 °C.
As to GATCTAGTGTTAGATC ((((((....)))))), in series [1], the folding enthalpy is -30 kcal/mol. Further, the Tm in series [2] turned out to be 40.6 °C.
For GATCTATAACTAGATC ((((((....)))))), in that order: -34.2 kcal/mol and 36.7 °C.
On the same counts, the results for GATCTATACATAGATC ((((((....)))))) are -37.1 kcal/mol and 46.4 °C.
For GATCTATACGTAGATC ((((((....)))))), in that order: -40.1 kcal/mol and 45.3 °C.
As for GATCTATAGATAGATC ((((((....)))))), the folding enthalpy in series [1] was -32.6 kcal/mol. In addition, the Tm in series [2] came to 39.9 °C.
